Reference: ChEMBL document CHEMBL4118104, “Design, Synthesis, and Evaluation of Orally Bioavailable Quinoline-Indole Derivatives as Innovative Multitarget-Directed Ligands: Promotion of Cell Proliferation in the Adult Murine Hippocampus for the Treatment of Alzheimer's Disease” (J Med Chem, 2018)
Calls of active or inactive are those of the source. The calls are words filed in the database; no cut-off is given here.

Experiments:
Mus musculus [1] = test: Toxicity in C57BL/6 mouse assessed as effect on body weight at 677 to 2000 mg/kg, ig measured continuously during first 4 hrs, intermittently for following 24 hrs and occasionally thereafter for 14 consecutive days; type: organism-based; details: in vivo, po
Mus musculus [2] = test: Toxicity in C57BL/6 mouse assessed as macroscopic abnormalities of heart at 677 to 2000 mg/kg, ig after 14 consecutive days; type: organism-based; details: in vivo, po
Mus musculus [3] = test: Toxicity in C57BL/6 mouse assessed as macroscopic abnormalities of stomach at 677 to 2000 mg/kg, ig after 14 consecutive days; type: organism-based; details: in vivo, po
Mus musculus [4] = test: Toxicity in C57BL/6 mouse assessed as mortality at 677 to 2000 mg/kg, ig measured continuously during first 4 hrs, intermittently for following 24 hrs and occasionally thereafter for 14 consecutive days; type: organism-based; details: in vivo, po
In short: (§1)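 Adult C57BL/6 mice, 12 weeks old, given single intragastric doses of 0, 677, 1333 or 2000 mg/kg (n = 6 per dose, 3 male and 3 female). Abnormal behaviour and deaths observed continuously for the first 4 h, intermittently over the next 24 h, then occasionally for 14 days to catch delayed effects.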

Mus musculus [5] = test: Toxicity in C57BL/6 mouse assessed as histological abnormalities of lung at 2000 mg/kg, ig after 14 consecutive days by hematoxylin/eosin dye-based microscopic analysis; type: organism-based; details: in vivo, po, 336 h
In short: (§2)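 Adult C57BL/6 mice, 12 weeks old, single intragastric doses of 0, 677, 1333 or 2000 mg/kg (n = 6 per dose, 3 male/3 female); behaviour and mortality observed over 14 days; liver, heart, lung and brain examined by HE staining at 2000 mg/kg.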

[6] = Metabolic stability in Sprague-Dawley rat liver microsomes assessed as metabolic rate constant at 100 uM up to 180 mins by HPLC-UV analysis; details: 3 h
[7] = Half life in Sprague-Dawley rat liver microsomes at 100 uM up to 180 mins by HPLC-UV analysis
Mus musculus [8] = test: Induction of cell proliferation in C57BL/6 mouse hippocampal neurons in CA1 region assessed as BrdU-incorporation at 0.5 uL/hr, icv for 7 days by immunohistochemical analysis (reference value: 3.2%); type: functional
Mus musculus [9] = test: Toxicity in C57BL/6 mouse assessed as macroscopic abnormalities of intestine at 677 to 2000 mg/kg, ig after 14 consecutive days; type: organism-based; details: in vivo, po
Mus musculus [10] = test: Toxicity in C57BL/6 mouse assessed as effect on water intake at 677 to 2000 mg/kg, ig measured continuously during first 4 hrs, intermittently for following 24 hrs and occasionally thereafter for 14 consecutive days; type: organism-based; details: in vivo, po
Mus musculus [11] = test: Toxicity in C57BL/6 mouse assessed as histological abnormalities of heart at 2000 mg/kg, ig after 14 consecutive days by hematoxylin/eosin dye-based microscopic analysis; type: organism-based; details: in vivo, po; in short: as §2
Mus musculus [12] = test: Induction of cell proliferation in C57BL/6 mouse hippocampal neurons in CA1 region assessed as BrdU-incorporation at 30 mg/kg, po administered via gavage for 7 days by immunohistochemical analysis (reference value: 2.3%); type: functional
In short: (§3)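 C57BL/6 mice, 12 weeks old, n = 6, individually housed beforehand without wheels. Compound gavaged 30 mg/kg/day for 7 days with daily IP BrdU 50 mg/kg; BrdU+ cells counted by immunohistochemistry per hippocampal volume; two-way ANOVA.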

Mus musculus [13] = test: Induction of cell proliferation in C57BL/6 mouse hippocampal neurons in CA2 region assessed as BrdU-incorporation at 0.5 uL/hr, icv for 7 days by immunohistochemical analysis (reference value: 2.4%); type: functional
Mus musculus [14] = test: Induction of cell proliferation in C57BL/6 mouse hippocampal neurons in DG region assessed as BrdU-incorporation at 0.5 uL/hr, icv for 7 days by immunohistochemical analysis (reference value: 7.8%); type: functional
Mus musculus [15] = test: Induction of cell proliferation in C57BL/6 mouse hippocampal neurons in CA3 region assessed as BrdU-incorporation at 0.5 uL/hr, icv for 7 days by immunohistochemical analysis (reference value: 1.4%); type: functional
Mus musculus [16] = test: Induction of cell proliferation in C57BL/6 mouse hippocampal neurons in DG region assessed as BrdU-incorporation at 30 mg/kg, po administered via gavage for 7 days by immunohistochemical analysis (reference value: 2.2%); type: functional; in short: as §3
Mus musculus [17] = test: Toxicity in C57BL/6 mouse assessed as macroscopic abnormalities of liver at 677 to 2000 mg/kg, ig after 14 consecutive days; type: organism-based; details: in vivo, po
Mus musculus [18] = test: Toxicity in C57BL/6 mouse assessed as histological abnormalities of brain at 2000 mg/kg, ig after 14 consecutive days by hematoxylin/eosin dye-based microscopic analysis; type: organism-based; details: in vivo, po, 336 h; in short: as §2
Mus musculus [19] = test: Toxicity in C57BL/6 mouse assessed as macroscopic abnormalities of spleen at 677 to 2000 mg/kg, ig after 14 consecutive days; type: organism-based; details: in vivo, po
Mus musculus [20] = test: Toxicity in C57BL/6 mouse assessed as abnormal behavior at 677 to 2000 mg/kg, ig measured continuously during first 4 hrs, intermittently for following 24 hrs and occasionally thereafter for 14 consecutive days; type: organism-based; details: in vivo, po; in short: as §1
Mus musculus [21] = test: Toxicity in C57BL/6 mouse assessed as histological abnormalities of liver at 2000 mg/kg, ig after 14 consecutive days by hematoxylin/eosin dye-based microscopic analysis; type: organism-based; details: in vivo, po, 336 h; in short: as §2
Mus musculus [22] = test: Toxicity in C57BL/6 mouse assessed as macroscopic abnormalities of lung at 677 to 2000 mg/kg, ig after 14 consecutive days; type: organism-based; details: in vivo, po, 336 h
Mus musculus [23] = test: Toxicity in C57BL/6 mouse assessed as macroscopic abnormalities of kidney at 677 to 2000 mg/kg, ig after 14 consecutive days; type: organism-based; details: in vivo, po
Mus musculus [24] = test: Induction of cell proliferation in C57BL/6 mouse hippocampal neurons in CA3 region assessed as BrdU-incorporation at 30 mg/kg, po administered via gavage for 7 days by immunohistochemical analysis (reference value: 1.5%); type: functional; in short: as §3
Mus musculus [25] = test: Toxicity in C57BL/6 mouse assessed as effect on food intake at 677 to 2000 mg/kg, ig measured continuously during first 4 hrs, intermittently for following 24 hrs and occasionally thereafter for 14 consecutive days; type: organism-based; details: in vivo, po
Mus musculus [26] = test: Induction of cell proliferation in C57BL/6 mouse hippocampal neurons in CA2 region assessed as BrdU-incorporation at 30 mg/kg, po administered via gavage for 7 days by immunohistochemical analysis (reference value: 2.4%); type: functional; in short: as §3
[27] = target: Amyloid-beta precursor protein (Homo sapiens) (UniProt P05067); test: Induction of disaggregation of amyloid beta (1 to 42) (unknown origin) fibrils at compound to amyloid beta ratio of 1:1 after 48 hrs by thioflavin-T fluorescence assay relative to control
In short: (§4)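 Aβ1-42 at 25 µM with compound at 1:1 in 50 mM PBS, pH 7.4, 37 °C, read by ThT fluorescence or by TEM. Disaggregation was done on preformed aggregates. ThT data are mean ± SD of at least three experiments.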

[28] = target: Amyloid-beta precursor protein (Homo sapiens) (UniProt P05067); test: Inhibition of amyloid beta (1 to 42) (unknown origin) self-induced aggregation at compound to amyloid beta ratio of 1:1 after 48 hrs by thioflavin-T fluorescence assay relative to control; details: concentration not given here; in short: as §4
Mus musculus [29] = test: Cognition enhancement activity in double APP/PS1 transgenic Alzheimer's disease mouse model assessed as increase in number of virtual platform crossing at 30 mg/kg/day, po for 80 days by Morris water maze test; type: functional, organism-based
In short: (§5)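 APP/PS1 mice, six months old, gavaged 30 mg/kg/day in 0.5% CMC-Na for 80 days. Probe trial was a single 90 s free swim with the platform absent; effective region is twice the platform diameter. n = 10, mean ± SD, two-way ANOVA.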

PC-12 [30] = test: Induction of rat PC12 cell proliferation at 10 uM after 72 hrs by microscopic analysis; type: functional, cell-based
In short: (§6)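 Undifferentiated PC12 cells cultured 72 h with compound at 0.5–50 µM (images at 10 µM) or with NGF 50 ng/ml, then examined under a digital microscope.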

Mus musculus [31] = test: Cognition enhancement activity in double APP/PS1 transgenic Alzheimer's disease mouse model assessed as decrease in path searching behavior at 30 mg/kg/day, po for 80 days by Morris water maze test; type: functional, organism-based
In short: (§7)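 APP/PS1 double transgenic mice, six months old, gavaged 30 mg/kg/day in 0.5% CMC-Na for 80 days; vehicle mice and WT C57BL/6 received blank CMC-Na. Escape latency recorded daily over the training trials; n = 10, mean ± SD, two-way ANOVA.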

PC-12 [32] = test: Induction of rat PC12 cell proliferation at 0.5 to 50 uM after 72 hrs by microscopic analysis; type: functional, cell-based; in short: as §6
Mus musculus [33] = test: Cognition enhancement activity in double APP/PS1 transgenic Alzheimer's disease mouse model assessed as decrease in escape latency at 30 mg/kg/day, po for 80 days by Morris water maze test; type: functional, organism-based; in short: as §7
Mus musculus [34] = test: Cognition enhancement activity in double APP/PS1 transgenic Alzheimer's disease mouse model assessed as increase in number of effective region crossing at 30 mg/kg/day, po for 80 days by Morris water maze test; type: functional, organism-based; in short: as §5

Sequence of Amyloid-beta precursor protein (Homo sapiens) (P05067 whole entry): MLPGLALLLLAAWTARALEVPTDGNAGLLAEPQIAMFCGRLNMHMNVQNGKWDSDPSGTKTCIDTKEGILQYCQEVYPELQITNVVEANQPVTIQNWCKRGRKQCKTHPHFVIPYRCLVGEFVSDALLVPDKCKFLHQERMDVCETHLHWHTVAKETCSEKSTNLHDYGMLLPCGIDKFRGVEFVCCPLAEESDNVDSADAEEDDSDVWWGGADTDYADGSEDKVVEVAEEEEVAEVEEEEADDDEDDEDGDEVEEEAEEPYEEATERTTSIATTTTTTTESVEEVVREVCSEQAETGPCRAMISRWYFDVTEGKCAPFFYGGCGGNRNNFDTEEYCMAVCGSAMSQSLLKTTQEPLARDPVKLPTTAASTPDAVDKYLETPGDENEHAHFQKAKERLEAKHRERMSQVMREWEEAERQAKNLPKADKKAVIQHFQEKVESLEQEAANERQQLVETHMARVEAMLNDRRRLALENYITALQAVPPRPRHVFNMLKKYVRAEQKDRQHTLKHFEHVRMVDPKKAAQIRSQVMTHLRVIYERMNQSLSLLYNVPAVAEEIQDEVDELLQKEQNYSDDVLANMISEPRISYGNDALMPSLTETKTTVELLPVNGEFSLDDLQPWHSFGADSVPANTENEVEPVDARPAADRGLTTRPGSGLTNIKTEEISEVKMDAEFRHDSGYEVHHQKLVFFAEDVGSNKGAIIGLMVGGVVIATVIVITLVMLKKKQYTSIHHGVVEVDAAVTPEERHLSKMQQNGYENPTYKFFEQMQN

Compound: Cl.Oc1cccc2ccc(-c3cc4ccc5c(c4[nH]3)OCO5)nc12
- Activity (Mus musculus [1]): Non-Toxic
- Activity (Mus musculus [2]): Non-Toxic
- Activity (Mus musculus [3]): Non-Toxic
- Activity (Mus musculus [4]): Non-Toxic
- Activity (Mus musculus [5]): Non-Toxic
- K [6]: 0.01183 min⁻¹
- half-life at 3 h, 100 µM ([7]; microsomes): 0.977 h
- Activity (Mus musculus [8]): 61.9%
- Activity (Mus musculus [9]): Non-Toxic
- Activity (Mus musculus [10]): Non-Toxic
- Activity (Mus musculus [11]): Non-Toxic
- Activity (Mus musculus [12]): 8%
- Activity (Mus musculus [13]): 56.1%
- Activity (Mus musculus [14]): 43.6%
- Activity (Mus musculus [15]): 49.3%
- Activity (Mus musculus [16]): 7.6%
- Activity (Mus musculus [17]): Non-Toxic
- Activity (Mus musculus [18]): Non-Toxic
- Activity (Mus musculus [19]): Non-Toxic
- Activity (Mus musculus [20]): Non-Toxic
- Activity (Mus musculus [21]): Non-Toxic
- Activity (Mus musculus [22]): Non-Toxic
- Activity (Mus musculus [23]): Non-Toxic
- Activity (Mus musculus [24]): 3.9%
- Activity (Mus musculus [25]): Non-Toxic
- Activity (Mus musculus [26]): 7.5%

Compound: Oc1c(Cl)cc(Cl)c2ccc(-c3cc4cc5c(cc4[nH]3)OCO5)nc12
- Activity [27]: 48.5 to 72.7%
- inhibition [28]: 48.6 to 71.6%
- Activity (Mus musculus [29]): Active
- Activity (PC-12 [30]): Active
- Activity (Mus musculus [31]): Active
- Activity (PC-12 [32]): Active
- Activity (Mus musculus [33]): Active
- Activity (Mus musculus [34]): Active

Compound: Cl.Oc1c(Cl)cc(Cl)c2ccc(-c3cc4cc(Cl)ccc4[nH]3)nc12
- Activity (Mus musculus [1]): Non-Toxic
- Activity (Mus musculus [2]): Non-Toxic
- Activity (Mus musculus [3]): Non-Toxic
- Activity (Mus musculus [4]): Non-Toxic
- Activity (Mus musculus [5]): Non-Toxic
- K [6]: 0.00354 min⁻¹
- half-life at 3 h, 100 µM ([7]; liver microsomes): 3.26 h
- Activity (Mus musculus [8]): 15.3%
- Activity (Mus musculus [9]): Non-Toxic
- Activity (Mus musculus [10]): Non-Toxic
- Activity (Mus musculus [11]): Non-Toxic
- Activity (Mus musculus [12]): 4.8%
- Activity (Mus musculus [13]): 18.1%
- Activity (Mus musculus [14]): 28.5%
- Activity (Mus musculus [15]): 20.3%
- Activity (Mus musculus [16]): 4.4%
- Activity (Mus musculus [17]): Non-Toxic
- Activity (Mus musculus [18]): Non-Toxic
- Activity (Mus musculus [19]): Non-Toxic
- Activity (Mus musculus [20]): Non-Toxic
- Activity (Mus musculus [21]): Non-Toxic
- Activity (Mus musculus [22]): Non-Toxic
- Activity (Mus musculus [23]): Non-Toxic
- Activity (Mus musculus [24]): 4.7%
- Activity (Mus musculus [25]): Non-Toxic
- Activity (Mus musculus [26]): 5.1%
